Compound activity (PubChem BioAssay)
In the library only some 1.9% were active in any assay of this set; here they are far more common.
RanGTP-Imp inh: inhibitors of RanGTP-importin-beta interaction, primary screen, biochemical, FRET, CFP-Ran, YFP-importin-beta, homogeneous | Ran GTPase (GTP-bound) - importin-beta complex | cell-free CFP-Ran/YFP-importin-beta FRET ratio | inhibition, % (test concentration not listed) | 300,000 tested, 1.1% active;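 active means more than half of the replicate wells show a fall in the fluorescence ratio signal beyond about 16%, limit read from the data, passing the limit was not always enough; inconclusive means exactly half of the replicate wells pass the set limit; inactive means fewer than half of replicates pass the limit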;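 further: 0% = DMSO wells and 100% = Ran loaded with GDP instead of GTP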
Hck-Nef inh: inhibitors of Nef-activated human Hck kinase, primary screen, biochemical, Z-Lyte FRET, 384-well, Hck-YEEI; Tyrosine-protein kinase HCK (Homo sapiens), P08631; Recombinant Hck-YEEI plus Nef, Z-Lyte FRET kinase assay; inhibition, % at 20 µM; 220,000 tested, 0.68% active; AID 463187, 2010;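 active means Hck-Nef kinase inhibition above about 50%, limit read from the data; inactive means inhibition below that limit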;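 further: 0% = DMSO with Hck plus Nef and 100% = Hck alone without Nef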
Target sequence (P08631 whole entry, looked up): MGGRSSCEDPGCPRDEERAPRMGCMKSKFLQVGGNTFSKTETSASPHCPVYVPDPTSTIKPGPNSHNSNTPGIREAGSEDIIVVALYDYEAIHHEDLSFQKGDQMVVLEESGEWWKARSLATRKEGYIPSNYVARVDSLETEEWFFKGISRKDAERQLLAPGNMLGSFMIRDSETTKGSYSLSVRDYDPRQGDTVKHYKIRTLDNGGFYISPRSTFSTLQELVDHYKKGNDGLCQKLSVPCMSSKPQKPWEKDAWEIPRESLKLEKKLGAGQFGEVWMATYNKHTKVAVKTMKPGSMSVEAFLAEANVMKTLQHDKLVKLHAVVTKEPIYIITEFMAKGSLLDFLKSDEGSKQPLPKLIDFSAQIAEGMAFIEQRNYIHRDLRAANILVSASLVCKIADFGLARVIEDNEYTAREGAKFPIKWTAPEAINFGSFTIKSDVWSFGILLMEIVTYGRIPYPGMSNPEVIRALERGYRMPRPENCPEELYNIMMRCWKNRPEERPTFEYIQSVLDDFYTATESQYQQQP
Runt-CBFb FRET: inhibitors of RUNX1 Runt–CBFb binding, primary screen, biochemical, FRET, Cerulean-Runt, Venus-CBFb, uHTS | Runt-related transcription factor 1 (Homo sapiens) + Core-binding factor subunit beta … | Cerulean-Runt/Venus-CBFb FRET ratio 530/480, 1 h | inhibition, % at 20 µM | 220,000 tested, 0.46% active;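 active means inhibition over about 50% at 20 µM in the single-dose screen, limit read from the data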;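 further: 0% = DMSO wells and 100% = excess unlabeled CBFb competitor control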
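test system = Cerulean-tagged RUNX1 Runt domain (FRET donor) fusion protein | reagent = Venus-CBFb binding partner, 100 nM | incubation = protein complex preformed 1 h, compound exposure 1 h, room temperature, dark | detection = FRET fluorescence | read-out basis = loss of energy transfer signal | controls = 5 µM unlabeled CBFb as full-inhibition high control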
Runt-SMMHC FRET: inhibitors of RUNX1 Runt–CBFb-SMMHC binding, primary screen, biochemical, FRET, Cerulean-Runt, Venus-CBFb-SMMHC, uHTS; Runt-related transcription factor 1 (Homo sapiens) + Core-binding factor subunit beta …; AID 1434, 2008; 220,000 tested, 0.74% active; inhibition, % at 20 µM; Cerulean-Runt/Venus-CBFb-SMMHC FRET ratio 530/480, 1 h;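 active means mean inhibition across duplicate retests at 20 µM reaching about 50%, limit read from the data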;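 further: 0% = DMSO wells and 100% = wells with excess untagged CBFb-SMMHC; inhibitors lower the FRET ratio by blocking Runt binding to CBFb-SMMHC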
YIC FRET counter: YIC intramolecular FRET probe signal interference, dose response, counter-screen for RanGTP-importin-beta inhibitor project, biochemical, fluorescence FRET | shares compounds with RanGTP-Imp inh | Purified YIC probe, intramolecular FRET ratio YFP/CFP | IC50, µM | 1,000 tested, 40% active;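 active means fitted half-maximal inhibitory concentration no more than tenfold above the top dose tested; inconclusive means flat fit with 30 to 70% activity, or poor fit; inactive means half-maximal concentration beyond tenfold above the top dose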
* marks the source's active call; other numbers are inactive results; ? = inconclusive; nt = no result shown.

SMILES	RanGTP-Imp inh	Hck-Nef inh	Runt-CBFb FRET	Runt-SMMHC FRET	YIC FRET counter
CCOc1ccc(NC(=S)N(CCN2CCOCC2)Cc2ccc3c(c2)CCCN3CC)cc1	4.7	35.6	-1.4	2.0	nt
CCSc1nnc(-c2cc(Br)ccc2N=Cc2c(C)[nH]n(-c3ccccc3)c2=O)c(=O)[nH]1	18.3*	7.2	-0.6	-10.0	>50
CC1CCCN(c2nc3ccccc3nc2C(C#N)S(=O)(=O)c2ccccc2)C1 (stereo unspecified)	-3.2	-0.1	-14.2	-47.4	nt
COc1ccc(CCn2c(=N)c(C(=O)NC3CCCCC3)cc3c(=O)n4ccccc4nc32)cc1	19.2*	nt	nt	nt	>50
CNC(=S)Nc1cccc(-c2cnc3ccccc3n2)c1	-3.5	nt	nt	nt	nt
O=C(O)c1ccccc1C(=O)Nc1ccc(S(=O)(=O)NC2CCCCC2)cc1	1.6	2.0	-0.3	0.8	nt
Cc1cc(Cl)c(S(=O)(=O)N2CCCC2)cc1OCC(=O)NC1CCCCC1	24.3*	-2.4	-2.9	-0.8	>50
CCOc1ccccc1NC(=O)C(OC(=O)c1ccccc1O)c1ccccc1 (stereo unspecified)	-4.4	-1.8	0.0	-0.6	nt
CCOC(=O)C1CCN(C(=O)COC(=O)c2ccc3[nH]c4c(c3c2)CCCC4)CC1	19.3*	nt	nt	nt	>50
Cc1ccc(C(=O)NCCc2nnc3c(C(F)(F)F)cc(Cl)cn23)o1	2.4	nt	nt	nt	nt
CCOC(=O)CSc1nnc(CSc2nc3sc4c(c3c(=O)[nH]2)CCCC4)n1-c1ccccc1	31.6*	0.5	-10.1	-13.2	>50
COc1ccc(-c2csc(NC(=S)NC(=O)/C=C/c3ccco3)n2)cc1OC	3.7	10.5	11.6	1.2	nt
COC(=O)/C(C#N)=C1/C=Cc2ccccc2N1C	0.2	4.6	-2.2	-2.0	nt
Cc1cccc(NS(=O)(=O)c2ccc(C(=O)N3CCCCCC3)cc2)c1C	17.1*	nt	nt	nt	>50
COc1ccccc1C(=O)NC(=S)Nc1ccc(N2CCCC2)cc1	19.7*	2.5	1.3	1.7	>50
C[C@@H]1CCCCO[C@H](CN(C)Cc2ccc3c(c2)OCO3)[C@@H](C)CN([C@H](C)CO)C(=O)c2cc(NC(=O)CCCN(C)C)ccc2O1	nt	nt	nt	nt	>46
CN1CCN(Cc2c(O)c(Cl)cc3c(-c4ccccc4)cc(=O)oc23)CC1	-0.4	6.1	-2.3	38.7	nt
Cc1ccc(NC(=O)CN(C)S(=O)(=O)c2cccs2)cc1C	0.9	0.9	0.2	0.4	nt
N=C1SC(CC(=O)Nc2ccccc2[N+](=O)[O-])C(=O)N1c1ccccc1 (stereo unspecified)	1.1	22.9	0.4	2.1	nt
c1ccc2c(c1)OCCOCCOc1ccccc1OCCOCCO2	0.4	-0.9	1.3	4.6	nt
Clc1cccc(-c2ccc(C=Nc3ccc(N4CCOCC4)cc3)o2)c1Cl	23.2*	31.0	7.0	-1.5	>50
CCOC(=O)CCCSc1nc2sc3c(c2c(=O)[nH]1)CCC3	?	6.1	-0.4	1.4	nt
S=c1[nH]nc(-c2ccco2)n1/N=C/c1ccc(Cl)c(Cl)c1	3.7	4.5	9.2	10.3	nt
CCOc1ccccc1C(=O)NCC(=O)N(C)Cc1cccnc1	-4.1	nt	nt	nt	nt
O=C(Nc1nonc1NC(=O)c1cccs1)c1cccs1	21.1*	12.3	0.4	-0.9	>50
SMILES	RanGTP-Imp inh	Hck-Nef inh	Runt-CBFb FRET	Runt-SMMHC FRET	YIC FRET counter
Cn1cc(Br)c(C(=O)Nc2sc3c(c2C(N)=O)CCC3)n1	5.5	-1.2	1.5	-4.7	nt
CCN1C(=O)c2ccccc2Sc2ccc(C(=O)NC(C)C)cc21	1.5	nt	nt	nt	nt
CCCN(CCC)CCNC(=O)C1CCN(S(=O)(=O)c2cccc3nsnc23)CC1	0.7	nt	nt	nt	nt
Cn1c(=N)c(S(=O)(=O)c2ccc(Cl)cc2)cc2c(=O)n3ccccc3nc21	nt	2.0	nt	nt	nt
COc1cccc2c(=O)cn[nH]c12	0.2	3.0	-1.5	4.6	nt
Cc1ccc(N2CC(C)Cn3c2nc2c3c(=O)[nH]c(=O)n2C)cc1C (stereo unspecified)	-1.5	nt	nt	nt	nt
CCCCOc1ccc(OCCSc2nc3ccccc3n2CC(=O)O)cc1	17.9*	nt	nt	nt	>50
CCN(CC)S(=O)(=O)c1ccc(NC(=O)c2ccc(Sc3nncn3C)c([N+](=O)[O-])c2)cc1	23.3*	-0.5	-3.5	1.6	>50
NS(=O)(=O)c1ccc(CCNC(=O)C(=O)c2c[nH]c3ccccc23)cc1	17.1*	3.3	-1.9	1.2	>50
Clc1ccc(-c2nnc(SCc3nc4ccccc4[nH]3)o2)c(Cl)c1	32.4*	-10.7	-0.3	2.0	>50
CC(C)c1cc(N2CCN(C(=O)c3ccco3)CC2)n2c(nc3ccccc32)c1C#N	?	12.7	25.3	nt	16.1*
Cc1cc(C)c[n+](-c2nc3ccccc3nc2[N-]S(=O)(=O)c2ccc(Br)s2)c1	29.9*	-0.6	34.4	78.4*	7.87*
COc1ccc(CCNC(=O)c2cc3c(=O)n4ccccc4nc3n(CCCN3CCOCC3)c2=N)cc1	19.8*	nt	nt	nt	21.5*
N#CC1=C(N)Oc2cc(O)c(C=Nc3ccccc3)cc2C1c1ccccc1 (stereo unspecified)	?	4.7	26.9	34.2	nt
O=C(Nc1ccc2ccccc2n1)c1ccccc1Br	2.7	nt	nt	nt	nt
CCCc1c2ccccc2nc2ccccc12	21.4*	8.8	18.7	51.8*	9.61*
Cc1ccc(OCC(=O)c2cc(C)n(CC(F)(F)F)c2C)c([N+](=O)[O-])n1	19.8*	22.5	17.4	9.4	>50
Cc1ccc(S(=O)(=O)NC(C(=O)N2CCOCCOCCOCC2)c2ccccc2)cc1 (stereo unspecified)	0.4	3.6	2.3	-2.5	nt
CCOc1ccc(C(=O)c2cc3ccc(O)cc3oc2=O)cc1	52.7*	31.8	86.5*	90.0*	7.96*
COC(=O)Cc1c(C)c2cc(Cl)c(OC(=O)c3ccco3)cc2oc1=O	47.0*	102.3*	98.1*	141.3*	20.9*
COc1ccc(/C=N/NC(=O)c2sc3nc(C)cc(C)c3c2N)cc1	22.8*	8.4	18.9	35.2	6.59*
CC1(C)CCC(=O)C=C1Nc1ccc(F)c(Cl)c1	25.5*	nt	nt	nt	>50
CCOC(=O)c1ccc(CNC(=O)CSc2nnc(-c3ccncc3)o2)cc1	25.9*	-1.9	2.0	-4.9	>50
CC(=O)c1ccc(N=Nc2ccc(N)cc2)cc1	-0.5	0.6	-3.3	-2.1	nt
CCOC(=O)N1CCN(Cc2ccc3ccccc3c2)CC1	-2.2	nt	nt	nt	nt
COc1cc(OC)cc(-c2cc3nc(C)cc(N4CCN(C(=O)c5ccco5)CC4)n3n2)c1	28.9*	2.3	12.5	26.4	3.68*
CCCCC(=O)Nc1nn(C)c2nc3c(C)cccc3cc12	8.0	7.2	21.9	42.7	nt
CCN(CC)S(=O)(=O)c1cc(C(=O)Nc2ccccc2[N+](=O)[O-])ccc1Cl	25.5*	-2.2	-2.4	0.4	>50
